Measurements taken from ChEMBL document CHEMBL1126625, “7-Azetidinylquinolones as antibacterial agents. Synthesis and structure-activity relationships” (J Med Chem, 1993).
Values after ≈ are worked out from the molar mass of the structure shown.

Experiments:
[1] = tested on: Mus musculus; experiment: Blood level after oral administration in mice (50 mg/kg) was determined by bioassay procedure and represent total activity present in the serum; assay type: ADME, organism-based; conditions: in vivo
In short: (§1)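 Single oral dose of 50 mg/kg to mice. Blood taken from groups of six mice at 0.5, 1, 2 and 4 h after dosing. Serum levels measured by disk agar diffusion bioassay with Bacillus subtilis ATCC 6633 on Seed Agar, plates incubated 18 h at 37 °C, giving total activity in serum. AUC 0-4 h expressed as μg/mL […].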

[2] = tested on: Bacillus cereus; experiment: Minimum inhibitory concentration (MIC) preventing growth of Bacillus cereus; assay type: functional
[3] = tested on: Bacillus subtilis; experiment: Minimum inhibitory concentration (MIC) preventing growth of Bacillus subtilis; assay type: functional
[4] = tested on: Escherichia coli; experiment: Minimum inhibitory concentration (MIC)preventing growth of Escherichia coli; assay type: functional
[5] = tested on: Escherichia coli; experiment: Efficacy on systemic infections after oral administration in mice was determined against Escherichia coli HM-42; assay type: functional
In short: (§2)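 Mouse protection test using 4 groups of 10 mice. Mice were infected intraperitoneally with a bacterial suspension slightly above LD100. A single oral dose was given immediately after infection, with four doses, one per group, chosen from in vitro activity. Survival was scored after one week, and ED50 (total mg/kg protecting 50% of mice) was interpolated from group survival rates.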

[6] = tested on: Klebsiella pneumoniae; experiment: Minimum inhibitory concentration (MIC)preventing growth of Klebsiella pneumoniae; assay type: functional
[7] = tested on: Morganella morganii; experiment: Minimum inhibitory concentration (MIC) preventing growth of Morganella morganii; assay type: functional
[8] = tested on: Pseudomonas aeruginosa; experiment: Efficacy on systemic infections after oral administration in mice was determined against Pseudomonas aeruginosa HS-116; assay type: functional; in short: as §2
[9] = tested on: Proteus vulgaris; experiment: Minimum inhibitory concentration (MIC) preventing growth of Proteus vulgaris; assay type: functional
[10] = tested on: Staphylococcus epidermidis; experiment: Minimum inhibitory concentration (MIC) preventing growth of Staphylococcus epidermidis; assay type: functional
[11] = tested on: Staphylococcus aureus; experiment: Minimum inhibitory concentration (MIC) preventing growth of […]; assay type: functional
[12] = tested on: Staphylococcus aureus; experiment: Efficacy on systemic infections after oral administration in mice was determined against […] HS-93; assay type: functional; in short: as §2
[13] = tested on: Enterococcus faecalis; experiment: Minimum inhibitory concentration (MIC) preventing growth of Streptococcus faecalis ATCC 10541; assay type: functional
[14] = tested on: Enterobacter cloacae; experiment: Minimum inhibitory concentration (MIC)preventing growth of Enterobacter cloacae; assay type: functional
[15] = tested on: Pseudomonas aeruginosa; experiment: Minimum inhibitory concentration (MIC)preventing growth of Pseudomonas aeruginosa; assay type: functional
[16] = tested on: Mus musculus; experiment: Blood level after oral administration in mice (50 mg/kg) was determined (area under the concentration-time curve recorded at 0.5, 1, 2, and 4 hour after dosing); assay type: ADME, organism-based; design: dose 50 mg/kg, time < 4 hr, route oral; conditions: in vivo; in short: as §1

Compound: NC1CN(c2c(F)cc3c(=O)c(C(=O)O)cn(-c4ccc(F)cc4F)c3c2Cl)C1
- AUC [1]: 13000 ng·h/mL
- MIC [2]: 0.015 µg/mL (≈ 0.0354 µM)
- MIC [3]: 0.015 µg/mL (≈ 0.0354 µM)
- MIC [4]: 0.015 µg/mL (≈ 0.0354 µM)
- ED50 [5]: 2.3 mg/kg
- MIC [6]: 0.015 µg/mL (≈ 0.0354 µM)
- MIC [7]: 0.015 µg/mL (≈ 0.0354 µM)
- ED50 [8]: 55 mg/kg
- MIC [9]: 0.015 µg/mL (≈ 0.0354 µM)
- MIC [10]: 0.015 µg/mL (≈ 0.0354 µM)
- MIC [11]: 0.015 µg/mL (≈ 0.0354 µM)
- ED50 [12]: 1.7 mg/kg
- MIC [13]: 0.06 µg/mL (≈ 0.142 µM)
- MIC [14]: 0.015 µg/mL (≈ 0.0354 µM)
- MIC [15]: 0.12 µg/mL (≈ 0.283 µM)

Compound: CN(C)C1CN(c2cc3c(cc2F)c(=O)c(C(=O)O)cn3C2CC2)C1
- AUC [16]: 10600 ng·h/mL
- MIC [2]: 0.12 µg/mL (≈ 0.347 µM)
- MIC [3]: 0.015 µg/mL (≈ 0.0434 µM)
- MIC [4]: 0.06 µg/mL (≈ 0.174 µM)
- ED50 [5]: 1.3 mg/kg
- MIC [6]: 0.015 µg/mL (≈ 0.0434 µM)
- MIC [7]: 0.12 µg/mL (≈ 0.347 µM)
- ED50 [8]: 44.5 mg/kg
- MIC [9]: 0.12 µg/mL (≈ 0.347 µM)
- MIC [10]: 0.12 µg/mL (≈ 0.347 µM)
- MIC [11]: 0.12 µg/mL (≈ 0.347 µM)
- ED50 [12]: 35.6 mg/kg
- MIC [13]: 1 µg/mL (≈ 2.9 µM)
- MIC [14]: 0.06 µg/mL (≈ 0.174 µM)
- MIC [15]: 2 µg/mL (≈ 5.79 µM)

Compound: O=C(O)c1cn(C2CC2)c2cc(N3CCNCC3)c(F)cc2c1=O [CIPROFLOXACIN]
- AUC [1]: 2300 ng·h/mL
- MIC [2]: 0.25 µg/mL (≈ 0.754 µM)
- MIC [3]: 0.06 µg/mL (≈ 0.181 µM)
- ED50 [5]: 3 mg/kg
- MIC [6]: 0.03 µg/mL (≈ 0.0905 µM)
- MIC [7]: 0.06 µg/mL (≈ 0.181 µM)
- ED50 [8]: 70.3 mg/kg
- MIC [9]: 0.06 µg/mL (≈ 0.181 µM)
- MIC [10]: 0.5 µg/mL (≈ 1.51 µM)
- MIC [11]: 0.25 µg/mL (≈ 0.754 µM)
- ED50 [12]: 45.1 mg/kg
- MIC [13]: 0.5 µg/mL (≈ 1.51 µM)
- MIC [15]: 0.12 µg/mL (≈ 0.362 µM)

Compound: CNC1(C)CN(c2cc3c(cc2F)c(=O)c(C(=O)O)cn3C(C)(C)C)C1
- AUC [1]: 4600 ng·h/mL
- MIC [2]: 0.25 µg/mL (≈ 0.692 µM)
- MIC [3]: 0.06 µg/mL (≈ 0.166 µM)
- MIC [4]: 0.25 µg/mL (≈ 0.692 µM)
- MIC [6]: 0.06 µg/mL (≈ 0.166 µM)
- MIC [7]: 0.5 µg/mL (≈ 1.38 µM)
- MIC [9]: 0.5 µg/mL (≈ 1.38 µM)
- MIC [10]: 0.25 µg/mL (≈ 0.692 µM)
- MIC [11]: 0.25 µg/mL (≈ 0.692 µM)
- MIC [13]: 0.5 µg/mL (≈ 1.38 µM)
- MIC [14]: 0.25 µg/mL (≈ 0.692 µM)
- MIC [15]: 4 µg/mL (≈ 11.1 µM)

Compound: CCNC1CN(c2c(F)cc3c(=O)c(C(=O)O)cn(C4CC4)c3c2F)C1
- AUC [16]: 38200 ng·h/mL
- MIC [2]: 0.25 µg/mL (≈ 0.688 µM)
- MIC [3]: 0.06 µg/mL (≈ 0.165 µM)
- MIC [4]: 0.06 µg/mL (≈ 0.165 µM)
- ED50 [5]: 1.1 mg/kg
- MIC [6]: 0.06 µg/mL (≈ 0.165 µM)
- MIC [7]: 0.06 µg/mL (≈ 0.165 µM)
- ED50 [8]: 89 mg/kg
- MIC [9]: 0.25 µg/mL (≈ 0.688 µM)
- MIC [10]: 0.25 µg/mL (≈ 0.688 µM)
- MIC [11]: 0.25 µg/mL (≈ 0.688 µM)
- ED50 [12]: 16.6 mg/kg
- MIC [13]: 1 µg/mL (≈ 2.75 µM)
- MIC [14]: 0.06 µg/mL (≈ 0.165 µM)
- MIC [15]: 2 µg/mL (≈ 5.5 µM)

Compound: CC1(N)CN(c2cc3c(cc2F)c(=O)c(C(=O)O)cn3C2CC2)C1
- AUC [16]: 7000 ng·h/mL
- MIC [2]: 0.12 µg/mL (≈ 0.362 µM)
- MIC [3]: 0.06 µg/mL (≈ 0.181 µM)
- MIC [4]: 0.06 µg/mL (≈ 0.181 µM)
- ED50 [5]: 2.7 mg/kg
- MIC [6]: 0.12 µg/mL (≈ 0.362 µM)
- MIC [7]: 0.06 µg/mL (≈ 0.181 µM)
- ED50 [8]: 62.2 mg/kg
- MIC [9]: 0.06 µg/mL (≈ 0.181 µM)
- MIC [10]: 0.12 µg/mL (≈ 0.362 µM)
- MIC [11]: 0.12 µg/mL (≈ 0.362 µM)
- ED50 [12]: 36.1 mg/kg
- MIC [13]: 0.5 µg/mL (≈ 1.51 µM)
- MIC [14]: 0.12 µg/mL (≈ 0.362 µM)
- MIC [15]: 0.5 µg/mL (≈ 1.51 µM)

Compound: CNC1(C)CN(c2cc3c(cc2F)c(=O)c(C(=O)O)cn3C2CC2)C1
- AUC [16]: 8400 ng·h/mL
- MIC [2]: 0.25 µg/mL (≈ 0.724 µM)
- MIC [3]: 0.06 µg/mL (≈ 0.174 µM)
- MIC [4]: 0.06 µg/mL (≈ 0.174 µM)
- ED50 [5]: 1.9 mg/kg
- MIC [6]: 0.06 µg/mL (≈ 0.174 µM)
- MIC [7]: 0.06 µg/mL (≈ 0.174 µM)
- ED50 [8]: 69.8 mg/kg
- MIC [9]: 0.25 µg/mL (≈ 0.724 µM)
- MIC [10]: 0.25 µg/mL (≈ 0.724 µM)
- MIC [11]: 0.25 µg/mL (≈ 0.724 µM)
- ED50 [12]: 16.5 mg/kg
- MIC [13]: 1 µg/mL (≈ 2.9 µM)
- MIC [14]: 0.12 µg/mL (≈ 0.347 µM)
- MIC [15]: 2 µg/mL (≈ 5.79 µM)

Compound: CC1(N)CN(c2nc3c(cc2F)c(=O)c(C(=O)O)cn3C(C)(C)C)C1
- AUC [1]: 11300 ng·h/mL
- MIC [2]: 0.12 µg/mL (≈ 0.344 µM)
- MIC [3]: 0.015 µg/mL (≈ 0.0431 µM)
- MIC [4]: 0.06 µg/mL (≈ 0.172 µM)
- MIC [6]: 0.015 µg/mL (≈ 0.0431 µM)
- MIC [7]: 0.12 µg/mL (≈ 0.344 µM)
- MIC [9]: 0.25 µg/mL (≈ 0.718 µM)
- MIC [10]: 0.12 µg/mL (≈ 0.344 µM)
- MIC [11]: 0.12 µg/mL (≈ 0.344 µM)
- MIC [13]: 1 µg/mL (≈ 2.87 µM)
- MIC [14]: 0.12 µg/mL (≈ 0.344 µM)
- MIC [15]: 2 µg/mL (≈ 5.74 µM)

Compound: CCNC1CN(c2cc3c(cc2F)c(=O)c(C(=O)O)cn3C2CC2)C1
- AUC [16]: 18100 ng·h/mL
- MIC [2]: 0.25 µg/mL (≈ 0.724 µM)
- MIC [3]: 0.06 µg/mL (≈ 0.174 µM)
- MIC [4]: 0.06 µg/mL (≈ 0.174 µM)
- MIC [6]: 0.06 µg/mL (≈ 0.174 µM)
- MIC [7]: 0.5 µg/mL (≈ 1.45 µM)
- MIC [9]: 0.25 µg/mL (≈ 0.724 µM)
- MIC [10]: 0.25 µg/mL (≈ 0.724 µM)
- MIC [11]: 0.25 µg/mL (≈ 0.724 µM)
- MIC [13]: 2 µg/mL (≈ 5.79 µM)
- MIC [14]: 0.06 µg/mL (≈ 0.174 µM)
- MIC [15]: 2 µg/mL (≈ 5.79 µM)

Compound: CC1(N)CN(c2c(F)cc3c(=O)c(C(=O)O)cn(C4CC4)c3c2F)C1
- AUC [16]: 20000 ng·h/mL
- MIC [2]: 0.12 µg/mL (≈ 0.344 µM)
- MIC [3]: 0.03 µg/mL (≈ 0.0859 µM)
- MIC [4]: 0.06 µg/mL (≈ 0.172 µM)
- ED50 [5]: 3.1 mg/kg
- MIC [6]: 0.03 µg/mL (≈ 0.0859 µM)
- MIC [7]: 0.12 µg/mL (≈ 0.344 µM)
- ED50 [8]: 65.7 mg/kg
- MIC [9]: 0.25 µg/mL (≈ 0.716 µM)
- MIC [10]: 0.12 µg/mL (≈ 0.344 µM)
- MIC [11]: 0.12 µg/mL (≈ 0.344 µM)
- ED50 [12]: 13 mg/kg
- MIC [13]: 0.5 µg/mL (≈ 1.43 µM)
- MIC [14]: 0.06 µg/mL (≈ 0.172 µM)
- MIC [15]: 0.5 µg/mL (≈ 1.43 µM)

Compound: CN(C)C1CN(c2c(F)cc3c(=O)c(C(=O)O)cn(C4CC4)c3c2F)C1
- AUC [16]: 38200 ng·h/mL
- MIC [2]: 0.25 µg/mL (≈ 0.688 µM)
- MIC [3]: 0.015 µg/mL (≈ 0.0413 µM)
- MIC [4]: 0.06 µg/mL (≈ 0.165 µM)
- ED50 [5]: 1.7 mg/kg
- MIC [6]: 0.06 µg/mL (≈ 0.165 µM)
- MIC [7]: 0.12 µg/mL (≈ 0.33 µM)
- ED50 [8]: 90.8 mg/kg
- MIC [9]: 0.25 µg/mL (≈ 0.688 µM)
- MIC [10]: 0.25 µg/mL (≈ 0.688 µM)
- MIC [11]: 0.25 µg/mL (≈ 0.688 µM)
- ED50 [12]: 19.8 mg/kg
- MIC [13]: 1 µg/mL (≈ 2.75 µM)
- MIC [14]: 0.06 µg/mL (≈ 0.165 µM)
- MIC [15]: 2 µg/mL (≈ 5.5 µM)
